Reference: ChEMBL document CHEMBL1806360, “Synthesis and biological evaluation of conformationally flexible as well as restricted dimers of monastrol and related dihydropyrimidones” (Eur J Med Chem, 2011)
pIC50: −log10 of the molar value. Values after ≈ are worked out from the molar mass of the structure shown. Blank lines part the entries; values can stand above or below the molecule they belong to. Active and inactive are the calls of the source. No cut-off for these calls is given here.

Experiments:
Bacillus subtilis [1] = experiment: Antibacterial activity against Bacillus subtilis assessed as zone of inhibition at 50 ug/ml by agar plate method; type: functional, organism-based
Outline: (§1)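 Well diffusion on Mueller-Hinton agar. Inoculum from 3–5 colonies was grown in nutrient broth and adjusted to 0.5 McFarland (about 1 × 10⁸ CFU/mL), then swabbed over the plate. Compounds were dissolved in DMSO and added to duplicate 6 mm wells. Plates were incubated 18 h at 37 °C, and inhibition zone diameter was read to the nearest mm. Ciprofloxacin was the positive control and DMSO the negative control.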

A-431 = experiment: Cytotoxicity against human A431 cells after 48 hrs by MTT assay; type: functional, cell-based; conditions: A-431, 48 h
Outline: (§2)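 MTT assay. Medium with 10% FBS and 2 mM L-glutamine was DMEM for A431 and Colo-205, RPMI for A549, and MEM for MCF-7. Cultures were preincubated 24 h at 37 °C, 5% CO2. 1 × 10⁴ cells (trypan blue count) were exposed to 200, 100, 50, 25 and 10 concentration levels for 48 h at 37 °C. MTT was added for 4 h, formazan dissolved in DMSO, and A570 read. IC50 was curve-fitted from viability versus untreated cells, three experiments.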

COLO 205 = experiment: Cytotoxicity against human COLO205 cells after 48 hrs by MTT assay; type: functional, cell-based; conditions: COLO 205, 48 h; outline: as §2
Bacillus subtilis [2] = experiment: Antibacterial activity against Bacillus subtilis assessed as zone of inhibition at 100 ug/ml by agar plate method; type: functional; conditions: read-out: IZ; outline: as §1
Staphylococcus aureus [3] = experiment: Antibacterial activity against Staphylococcus aureus assessed as zone of inhibition at 50 ug/ml by agar plate method; type: functional; conditions: read-out: IZ; outline: as §1
[4] = tested on: Staphylococcus epidermidis; experiment: Antibacterial activity against Staphylococcus epidermidis assessed as zone of inhibition at 50 ug/ml by agar plate method; type: functional, organism-based; outline: as §1
Escherichia coli [5] = experiment: Antibacterial activity against Escherichia coli assessed as zone of inhibition at 100 ug/ml by agar plate method; type: functional; conditions: read-out: IZ; outline: as §1
Pseudomonas aeruginosa [6] = experiment: Antibacterial activity against Pseudomonas aeruginosa assessed as zone of inhibition at 50 ug/ml by agar plate method; type: functional; conditions: read-out: IZ; outline: as §1
[7] = tested on: Staphylococcus epidermidis; experiment: Antibacterial activity against Staphylococcus epidermidis assessed as zone of inhibition at 100 ug/ml by agar plate method; type: functional; conditions: read-out: IZ; outline: as §1
Staphylococcus aureus [8] = experiment: Antibacterial activity against Staphylococcus aureus assessed as zone of inhibition at 100 ug/ml by agar plate method; type: functional; conditions: read-out: IZ; outline: as §1
HT-29 = experiment: Cytotoxicity against human HT-29 cells after 48 hrs by MTT assay; type: functional, cell-based; conditions: HT-29, 48 h
A549 = experiment: Cytotoxicity against human A549 cells after 48 hrs by MTT assay; type: functional, cell-based; conditions: A549, 48 h; outline: as §2
Klebsiella pneumoniae [9] = experiment: Antibacterial activity against Klebsiella pneumoniae assessed as zone of inhibition at 100 ug/ml by agar plate method; type: functional; conditions: read-out: IZ; outline: as §1
Klebsiella pneumoniae [10] = experiment: Antibacterial activity against Klebsiella pneumoniae assessed as zone of inhibition at 50 ug/ml by agar plate method; type: functional, organism-based; outline: as §1
Pseudomonas aeruginosa [11] = experiment: Antibacterial activity against Pseudomonas aeruginosa assessed as zone of inhibition at 100 ug/ml by agar plate method; type: functional; conditions: read-out: IZ; outline: as §1
MCF7 = experiment: Cytotoxicity against human MCF7 cells after 48 hrs by MTT assay; type: functional, cell-based; conditions: MCF7, 48 h; outline: as §2
Escherichia coli [12] = experiment: Antibacterial activity against Escherichia coli assessed as zone of inhibition at 50 ug/ml by agar plate method; type: functional, organism-based; outline: as §1
[13] = target: T1, Kinesin-like protein KIF11 (Homo sapiens, UniProt P52732); experiment: Inhibition of HsEg5
T1 sequence (P52732 whole entry): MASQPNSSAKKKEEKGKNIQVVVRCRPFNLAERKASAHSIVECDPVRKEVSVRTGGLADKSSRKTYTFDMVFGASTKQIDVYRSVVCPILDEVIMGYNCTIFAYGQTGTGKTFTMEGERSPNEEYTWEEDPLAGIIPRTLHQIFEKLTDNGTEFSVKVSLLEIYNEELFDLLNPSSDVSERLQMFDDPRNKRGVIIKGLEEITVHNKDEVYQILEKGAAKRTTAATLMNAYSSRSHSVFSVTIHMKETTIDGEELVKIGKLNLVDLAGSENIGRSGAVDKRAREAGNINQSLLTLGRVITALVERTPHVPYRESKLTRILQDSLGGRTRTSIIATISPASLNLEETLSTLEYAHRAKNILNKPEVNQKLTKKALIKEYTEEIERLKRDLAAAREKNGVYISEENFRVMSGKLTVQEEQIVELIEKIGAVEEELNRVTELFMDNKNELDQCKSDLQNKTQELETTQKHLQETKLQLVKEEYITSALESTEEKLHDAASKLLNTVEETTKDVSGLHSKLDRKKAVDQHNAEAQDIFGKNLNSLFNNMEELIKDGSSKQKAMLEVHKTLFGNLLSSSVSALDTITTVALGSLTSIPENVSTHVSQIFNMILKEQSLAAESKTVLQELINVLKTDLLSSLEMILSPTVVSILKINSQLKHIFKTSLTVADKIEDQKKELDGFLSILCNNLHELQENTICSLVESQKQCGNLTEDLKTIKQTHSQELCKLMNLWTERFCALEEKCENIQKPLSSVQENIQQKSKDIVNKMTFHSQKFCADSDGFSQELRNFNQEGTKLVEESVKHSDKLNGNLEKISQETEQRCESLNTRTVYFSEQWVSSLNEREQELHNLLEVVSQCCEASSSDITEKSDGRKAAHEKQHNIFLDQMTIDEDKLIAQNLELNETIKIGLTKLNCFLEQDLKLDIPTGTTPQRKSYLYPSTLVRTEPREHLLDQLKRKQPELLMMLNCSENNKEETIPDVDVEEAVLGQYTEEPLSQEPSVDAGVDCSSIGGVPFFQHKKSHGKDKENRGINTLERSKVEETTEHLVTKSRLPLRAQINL

Nucleic Acid = experiment: Binding affinity to calf thymus DNA assessed as change in melting temperature at compound to DNA ratio of 1:5 after 18 hrs at pH 7; type: nucleic-acid assay; conditions: Bos taurus
Outline: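 Thermal melting of calf thymus DNA in 10 mM sodium phosphate with 1 mM Na2EDTA, pH 7.00. Compound was added from DMSO stock at a fixed 1:5 compound:DNA molar ratio. The mix was incubated 18 h at 37 °C, then A260 was monitored while heating at 1 °C/min over 40–90 °C. ΔTm is relative to DNA alone.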

SMILES: CCOC(=O)C1=C(C)NC(=S)NC1c1ccc(OCCCCCOc2ccc(C3NC(=S)NC(C)=C3C(=O)OCC)cc2OC)c(OC)c1 (stereo not drawn)
- Activity (Bacillus subtilis [1]): inactive
- IC50 (A-431): 124 µg/mL (≈ 174 µM)
- IC50 (COLO 205): 113 µg/mL (≈ 159 µM)
- zone of inhibition at 100 µg/mL (Bacillus subtilis [2]): 8 mm
- zone of inhibition at 50 µg/mL (Staphylococcus aureus [3]): 10 mm
- Activity [4]: inactive
- zone of inhibition at 100 µg/mL (Escherichia coli [5]): 10 mm
- zone of inhibition at 50 µg/mL (Pseudomonas aeruginosa [6]): 12 mm
- zone of inhibition at 100 µg/mL [7]: 10 mm
- zone of inhibition at 100 µg/mL (Staphylococcus aureus [8]): 19 mm
- IC50 (HT-29): > 200 µg/mL
- IC50 (A549): > 200 µg/mL
- zone of inhibition at 100 µg/mL (Klebsiella pneumoniae [9]): 10 mm
- Activity (Klebsiella pneumoniae [10]): inactive
- zone of inhibition at 100 µg/mL (Pseudomonas aeruginosa [11]): 20 mm
- IC50 (MCF7): 180 µg/mL (≈ 252 µM)
- Activity (Escherichia coli [12]): inactive

- pIC50 [13]: 4.85
- ΔTm (Nucleic Acid): 0 °C
SMILES: CCOC(=O)C1=C(C)NC(=S)NC1c1cccc(O)c1 (stereo not drawn) [MONASTROL]
- IC50 (A-431): 53 µg/mL (≈ 181 µM)
- IC50 (COLO 205): 164 µg/mL (≈ 561 µM)
- IC50 (A549): 118 µg/mL (≈ 404 µM)
- IC50 (MCF7): 45 µg/mL (≈ 154 µM)
